In ChEMBL document CHEMBL3865784 (Eur J Med Chem, 2016):

How the values were obtained:
L929 [1] = assay: Selectivity index, ratio of IC50 for NQO1-deficient mouse L929 cells to IC50 for NQO1-deficient human HL60 cells; assay type: functional
Method in brief: (§1)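 Selectivity index is IC50 in the normal cells divided by IC50 in the cancer line. Normal cells: V79 and L929 in DMEM, PBMC in RPMI with phytohaemagglutinin. Cancer lines in RPMI with 10% FBS, seeded at 0.1 × 10^6 (HL-60) or 0.7 × 10^5 cells/well (solid tumors). Absorbance 550 nm; nonlinear regression.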

OVCAR-8 [2] = assay: Selectivity index, ratio of IC50 for NQO1-deficient human PBMC to IC50 for human OVCAR8 cells overexpressing NQO1
Method in brief: as §1, with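 “line. All IC50s come from 72 h MTT assays.” for “line.”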

[3] = Cytotoxicity against human HCT116 cells expressing NQO1 assessed as reduction in cell viability after 72 hrs by MTT assay; assay type: functional, cell-based; conditions: HCT-116, 72 h
Method in brief: (§2)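 Cancer lines from NCI, grown in RPMI 1640 with 10% FBS, 2 mM L-glutamine, penicillin/streptomycin, 37 °C, 5% CO2; seeded 0.1 × 10^6 cells/well (HL-60) or 0.7 × 10^5 cells/well (solid tumours). Compounds in DMSO, final 0.1% v/v; DMSO vehicle as negative control.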

[4] = Cytotoxicity against human MDA-MB-435 cells overexpressing NQO1 assessed as reduction in cell viability after 72 hrs by MTT assay; assay type: functional, cell-based; conditions: MDA-MB-435, 72 h; method in brief: as §2
HL-60 [5] = assay: Selectivity index, ratio of IC50 for NQO1-deficient chinese hamster V79 cells to IC50 for NQO1-deficient human HL60 cells; assay type: functional; method in brief: as §1
SF-295 [6] = assay: Selectivity index, ratio of IC50 for NQO1-deficient human PBMC to IC50 for human SF295 cells overexpressing NQO1; method in brief: as §1
[7] = Cytotoxicity against human OVCAR8 cells overexpressing NQO1 assessed as reduction in cell viability after 72 hrs by MTT assay; assay type: functional, cell-based; conditions: OVCAR-8, 72 h; method in brief: as §2
L929 [8] = assay: Selectivity index, ratio of IC50 for NQO1-deficient mouse L929 cells to IC50 for human SF295 cells overexpressing NQO1; method in brief: as §1
[9] = Cytotoxicity against NQO1-deficient human PBMC assessed as reduction in cell viability after 72 hrs by MTT assay; assay type: toxicity, cell-based; conditions: for IC50: pbmc
[10] = Cytotoxicity against NQO1-deficient human HL60 cells assessed as reduction in cell viability after 72 hrs by MTT assay; assay type: functional, cell-based; conditions: HL-60, 72 h; method in brief: as §2
SF-295 [11] = assay: Selectivity index, ratio of IC50 for NQO1-deficient chinese hamster V79 cells to IC50 for human SF295 cells overexpressing NQO1; method in brief: as §1
Mus musculus = organism: Mus musculus; assay: Cytotoxicity against NQO1-deficient mouse L929 cells assessed as reduction in cell viability after 72 hrs by MTT assay; assay type: toxicity, cell-based; conditions: l929
L929 [12] = assay: Selectivity index, ratio of IC50 for NQO1-deficient mouse L929 cells to IC50 for human OVCAR8 cells overexpressing NQO1; method in brief: as §1
HL-60 [13] = assay: Selectivity index, ratio of IC50 for NQO1-deficient human PBMC to IC50 for NQO1-deficient human HL60 cells; method in brief: as §1
[14] = Cytotoxicity against human PC3 cells overexpressing NQO1 assessed as reduction in cell viability after 72 hrs by MTT assay; assay type: functional, cell-based; conditions: PC-3, 72 h
[15] = Cytotoxicity against NQO1-deficient chinese hamster V79 cells assessed as reduction in cell viability after 72 hrs by MTT assay; assay type: toxicity, cell-based, Cricetulus griseus; conditions: v79
[16] = Cytotoxicity against human SF295 cells overexpressing NQO1 assessed as reduction in cell viability after 72 hrs by MTT assay; assay type: functional, cell-based; conditions: SF-295, 72 h
[17] = Selectivity index, ratio of IC50 for NQO1-deficient human PBMC to IC50 for human MDA-MB-435 cells overexpressing NQO1; method in brief: as §1
L929 [18] = assay: Selectivity index, ratio of IC50 for NQO1-deficient mouse L929 cells to IC50 for human MDA-MB-435 cells overexpressing NQO1; method in brief: as §1
HCT-116 [19] = assay: Selectivity index, ratio of IC50 for NQO1-deficient chinese hamster V79 cells to IC50 for human HCT116 cells expressing NQO1
Method in brief: as §1, with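 “line. All IC50s come from 72 h MTT assays.” for “line.”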

HCT-116 [20] = assay: Selectivity index, ratio of IC50 for NQO1-deficient mouse L929 cells to IC50 for human HCT116 cells expressing NQO1
Method in brief: as §1, with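 “line. All IC50s come from 72 h MTT assays.” for “line.”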

V79 [21] = assay: Selectivity index, ratio of IC50 for NQO1-deficient chinese hamster V79 cells to IC50 for human MDA-MB-435 cells overexpressing NQO1; method in brief: as §1
V79 [22] = assay: Selectivity index, ratio of IC50 for NQO1-deficient chinese hamster V79 cells to IC50 for human PC3 cells overexpressing NQO1; method in brief: as §1
PC-3 = assay: Selectivity index, ratio of IC50 for NQO1-deficient human PBMC to IC50 for human PC3 cells overexpressing NQO1; method in brief: as §1
L929 [23] = assay: Selectivity index, ratio of IC50 for NQO1-deficient mouse L929 cells to IC50 for human PC3 cells overexpressing NQO1; method in brief: as §1
OVCAR-8 [24] = assay: Selectivity index, ratio of IC50 for NQO1-deficient chinese hamster V79 cells to IC50 for human OVCAR8 cells overexpressing NQO1
Method in brief: as §1, with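 “line. All IC50s come from 72 h MTT assays.” for “line.”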

| SMILES | Ratio IC50 (L929 [1]) | IC50 [3] [µM] | IC50 [4] [µM] | Ratio IC50 (HL-60 [5]) | IC50 [7] [µM] | Ratio IC50 (L929 [8]) | IC50 [9] [µM] | IC50 [10] [µM] | IC50 (Mus musculus) [µM] | IC50 [14] [µM] | IC50 [15] [µM] | IC50 [16] [µM] | also measured |
| --- | --- | --- | --- | --- | --- | --- | --- | --- | --- | --- | --- | --- | --- |
| CC1(C)CC(N=[N+]=[N-])C2=C(O1)C(=O)c1ccccc1C2=O (centres undefined) | 2.4 | 2.96 | 2.72 | 2.2 | 1.48 | 2 | 6.11 | 1.66 | 4.13 | 2.15 | 3.67 | – | Ratio IC50 (OVCAR-8 [2]): 4.1; Ratio IC50 (SF-295 [6]): 2.9; Ratio IC50 (SF-295 [11]): 1.7; Ratio IC50 (L929 [12]): 2.7; Ratio IC50 (HL-60 [13]): 3.6 |
| CC1(C)CCC2=C(O1)c1ccccc1C(=O)C2=O [LAPACHONE] | – | 0.87 | 0.25 | – | – | – | > 20.6 | – | – | – | – | 0.95 | – |
| O=C1C(Br)=C(NCc2cn(C[Se]c3ccccc3)nn2)C(=O)c2ccccc21 | 2.9 | 1.67 | 1.43 | 2.7 | – | 2 | 3.86 | 1.11 | 3.3 | 2.29 | 3.03 | 1.61 | Ratio IC50 [17]: 2.6; Ratio IC50 (L929 [18]): 2.3; Ratio IC50 (HCT-116 [19]): 1.8; Ratio IC50 (SF-295 [11]): 1.8; Ratio IC50 (HCT-116 [20]): 1.9; Ratio IC50 (HL-60 [13]): 3.4; Ratio IC50 (V79 [21]): 2.1 |
| CC1(C)OC2=C(C(=O)C(=O)c3ccccc32)C(N=[N+]=[N-])[C@@H]1Br (some centres undefined) | 1.4 | 2.48 | 1.54 | 1.6 | 2.24 | 1 | – | – | 2.04 | 1.68 | 2.4 | – | Ratio IC50 [17]: 2.3; Ratio IC50 (SF-295 [6]): 1.8; Ratio IC50 (L929 [18]): 1.3; IC50 at 72 h ([9]; human): 3.58 µM; Ratio IC50 (V79 [22]): 1.4; Ratio IC50 (PC-3): 2.1; Ratio IC50 (HL-60 [13]): 2.5; Ratio IC50 (L929 [23]): 1.2; Ratio IC50 (V79 [21]): 1.5 |
| C#Cc1cccc(NC2CC(C)(C)OC3=C2C(=O)c2ccccc2C3=O)c1 (centres undefined) | – | > 14 | > 14 | – | > 14 | – | > 14 | > 14 | > 14 | > 14 | > 14 | > 14 | – |
| CC1(C)CC(Nc2cccc(-c3cn(C[Se]c4ccccc4)nn3)c2)C2=C(O1)C(=O)c1ccccc1C2=O (centres undefined) | 1.6 | 4.9 | 1.49 | 1.8 | 3.09 | 1.7 | 4.16 | 2 | 3.3 | 2.6 | 3.65 | 1.88 | Ratio IC50 [17]: 2.8; Ratio IC50 (L929 [18]): 2.2; Ratio IC50 (SF-295 [11]): 1.9; Ratio IC50 (HL-60 [13]): 2; Ratio IC50 (V79 [21]): 2.4 |
| O=C1C(Cl)=C(NCc2cn(C[Se]c3ccccc3)nn2)C(=O)c2ccccc21 | – | 3.25 | 2.01 | – | 2.58 | – | 6.34 | – | 3.43 | 2.25 | 2.51 | 2.93 | – |
| CC1(C)OC2=C(C(=O)c3ccccc3C2=O)C1n1cc(C[Se]c2ccccc2)nn1 (centres undefined) | – | 2.54 | 2.15 | – | 2.8 | – | 3.23 | 1.59 | 3.77 | 2.95 | 4.03 | 2.65 | – |
| O=C1C=C(n2cc(C[Se]c3ccccc3)nn2)C(=O)c2ccccc21 | – | > 12.7 | > 12.7 | – | > 12.7 | – | > 12.7 | > 12.7 | > 12.7 | > 12.7 | > 12.7 | > 12.7 | – |
| C#Cc1cccc(NC2C3=C(OC2(C)C)C(=O)c2ccccc2C3=O)c1 (centres undefined) | – | 4.6 | 3.93 | – | 7.13 | – | 6.46 | 2.59 | – | 5.15 | 6.06 | > 14.6 | – |
| CC1(C)OC2=C(C(=O)c3ccccc3C2=O)C1N=[N+]=[N-] (centres undefined) | – | 3.3 | 2.52 | – | 3.53 | – | 3.16 | 2.23 | 3.68 | 4.09 | – | 3.04 | – |
| CC1(C)OC2=C(C(=O)C(=O)c3ccccc32)C1N=[N+]=[N-] (centres undefined) | – | 0.89 | – | – | 1.34 | – | – | – | 2.67 | 1.74 | 3.27 | – | – |
| O=C1C2=C(OC(Cn3cc(C[Se]c4ccccc4)nn3)C2)C(=O)c2ccccc21 (centres undefined) | 2.6 | 2.42 | 0.62 | 2.4 | 0.91 | 2.1 | 2.8 | 0.82 | 2.15 | 1.4 | 2.02 | 0.98 | Ratio IC50 [17]: 4.5; Ratio IC50 (OVCAR-8 [2]): 3; Ratio IC50 (SF-295 [6]): 2.8; Ratio IC50 (L929 [18]): 3.4; Ratio IC50 (V79 [22]): 1.4; Ratio IC50 (PC-3): 2; Ratio IC50 (OVCAR-8 [24]): 2.2; Ratio IC50 (L929 [12]): 2.3; Ratio IC50 (L929 [23]): 1.5; Ratio IC50 (V79 [21]): 3.2 |
| CC1(C)CC(n2cc(C[Se]c3ccccc3)nn2)C2=C(O1)C(=O)c1ccccc1C2=O (centres undefined) | – | 2.24 | – | – | 2.55 | – | 4.45 | 5.46 | – | 3.89 | – | 4.2 | – |
| CC1(C)OC2=C(C(=O)C(=O)c3ccccc32)[C@@H](n2cc(C[Se]c3ccccc3)nn2)[C@@H]1Br | 1.4 | 1.11 | 1.31 | 1.7 | 0.92 | 1.1 | – | 1.22 | 1.74 | 1.9 | 2.17 | 1.52 | Ratio IC50 (OVCAR-8 [2]): 2; Ratio IC50 (SF-295 [6]): 1.2; Ratio IC50 (L929 [18]): 1.3; Ratio IC50 (HCT-116 [19]): 1.9; Ratio IC50 (V79 [22]): 1.1; Ratio IC50 (PC-3): 0.9; Ratio IC50 (OVCAR-8 [24]): 2.3; Ratio IC50 (HCT-116 [20]): 1.5; Ratio IC50 (L929 [12]): 1.8; Ratio IC50 (HL-60 [13]): 1.5; Ratio IC50 (L929 [23]): 0.9; Ratio IC50 (V79 [21]): 1.6 |
| O=C1C2=C(C(=O)c3ccccc31)[C@H](c1cccc3ccccc13)[C@@H](n1cc(C[Se]c3ccccc3)nn1)CO2 | – | > 8.67 | > 8.67 | – | > 8.67 | – | > 8.67 | > 8.67 | > 8.67 | > 8.67 | > 8.67 | > 8.67 | – |
| O=C1C2=C(C(=O)c3ccccc31)[C@H](c1ccccc1)[C@@H](n1cc(C[Se]c3ccccc3)nn1)CO2 | – | 7.22 | 6.82 | – | – | – | – | 8.26 | 7.16 | 7.79 | 6.74 | 5.58 | – |
| [N-]=[N+]=NC1=CC(=O)c2ccccc2C1=O | – | 4.27 | 2.36 | – | 3.51 | – | 8.64 | – | 5.17 | 2.16 | 5.77 | 3.41 | – |
